Measured values published in ChEMBL document CHEMBL1154571, “A cytotoxic sesquiterpene caffeate from the liverwort Bazzanianovae-zelandiae” (2000).
Converted amounts (≈) assume the structure as drawn.

Key:
Format in all cases: functional
[1] = test system: P388; assay: Cytotoxicity against mouse P388 cells after 72 hrs by MTT assay
Summary of the method: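 P-388D1 murine leukemia cells (ATCC CCL 46) were incubated 72 h with a two-fold dilution series of sample. Growth was read by MTT tetrazolium staining absorbance. The concentration giving 50% of solvent-control growth was determined. Values are means of replicates. Mitomycin C at 0.06 μg/mL served as positive control.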

[2] = test system: P388; assay: Cytotoxicity against mouse P388 cells at 0.06 ug/mL after 72 hrs by MTT assay; conditions: P388, 72 h, read-out: GI
Summary of the method: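 Mitomycin C positive control at 0.06 μg/mL on P-388D1 murine leukemia cells (ATCC CCL 46), 72 h incubation. Growth was read by MTT tetrazolium absorbance and expressed as percent inhibition relative to a solvent control.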

[3] = Cytotoxicity against human NCI60 cells
[4] = test system: CCRF-CEM; assay: Cytotoxicity against human CCRF-CEM cells
[5] = test system: NCI-H522; assay: Cytotoxicity against human NCI-H522 cells
[6] = Mus musculus, P388, 72 h, read-out: GI50

| Compound | GI50 [1, 6] [µg/mL] | also measured |
| --- | --- | --- |
| C=C1CCC2CC1C(C)(C)CC(OC(=O)/C=C/c1ccc(O)c(O)c1)/C=C\2C (stereo unspecified) [BAZZANENEYL CAFFEATE] | 0.9 (≈ 2.35 µM) | – |
| O=C(O)/C=C/c1ccc(O)c(O)c1 [CAFFEIC ACID] | > 25 | – |
| O=C(/C=C/c1ccc(O)c(O)c1)O[C@H](C(=O)O)[C@H](OC(=O)/C=C/c1ccc(O)c(O)c1)C(=O)O [CHICORIC ACID] | > 25 | – |
| CO[C@@]12[C@H](COC(N)=O)C3=C(C(=O)C(C)=C(N)C3=O)N1C[C@@H]1N[C@@H]12 [MITOMYCIN] | – | inhibition of growth at 0.06 µg/mL [2]: 43% |
| C[C@@H]1CC[C@@]2(C)[C@H](C)/C(=C/CO)CC[C@@]12C [NAVICULOL] | > 25 | – |
| C[C@@H]1CC[C@@]2(C)[C@H](C)/C(=C\COC(=O)/C=C/c3ccc(O)c(O)c3)CC[C@@]12C [NAVICULYL CAFFEATE] | 0.8 (≈ 2.08 µM) | GI50 [1]: 1.1 µg/mL (≈ 2.86 µM); GI50 [3]: 2.5 µg/mL (≈ 6.5 µM); GI50 [4]: 0.4 µg/mL (≈ 1.04 µM); GI50 [5]: 0.5 µg/mL (≈ 1.3 µM) |
| CC(C)=CCOC(=O)/C=C/c1ccc(O)c(O)c1 [PRENYL CAFFEATE] | 6.9 (≈ 27.8 µM) | – |
